This is an account of results in the array DNA melting data of Ke et al. (doi:10.1101/2024.01.08.574731).

A short description of series [1]: melting temperature; fluorescence melt of hairpins on a sequencing array, two-state fit, raised by 9.35 °C to match UV melts. As to conditions: sodium 0.088 M. The procedure, abridged: (§1)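 Folding enthalpy and melting temperature come from bootstrapped two-state fits to Cy3 fluorescence of library hairpins carrying annealed Cy3 and quencher oligos on a sequenced MiSeq flow cell. Imaging was done in 50 mM Na-HEPES pH 8.0, 25 mM NaCl, stepping by 2.5 °C up to 60 °C, and signals were normalised to pre-quench Cy3 and to control constructs. Results of four replicates were combined by inverse variance, and fitted temperatures were raised by 9.35 °C to match UV melts.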

Series [2] can be described thus: folding enthalpy; higher = less favourable; fluorescence melt of hairpins on a sequencing array, two-state fit. As to conditions: sodium 0.088 M. The procedure, abridged: as §1

For the sequence GTACCGGGAAACCGGTGC (.(((((....))))).), the Tm in series [1] turned out to be 57.1 °C. Further, the folding enthalpy in series [2] is -19.1 kcal/mol.
The corresponding values for GTACCGTCGAAAGACTAC (((..(((....)))))) are 25.7 °C and -8.88 kcal/mol.
For GTACCTGGAAACAGGTGC (.(((((....))))).), in that order: 52.4 °C and -28.1 kcal/mol.
The corresponding values for GTACGACCGAAAGGTTAC (((..(((....)))))) are 19.8 °C and -8.91 kcal/mol.
On to GTACGCGAAAGCGAGTAC ((((((....)))..))), for which the Tm in series [1] came to 41.1 °C. Besides, the folding enthalpy in series [2] was -13.8 kcal/mol.
In the case of GTACGCGAAAGCGCATAC ((((((....)))..))), the Tm in series [1] is 22.5 °C. The folding enthalpy in series [2] is -5.57 kcal/mol.
For GTACGCGGAAACGCACAC ((..(((....)))..)), in that order: 33.1 °C and -13.8 kcal/mol.
The corresponding values for GTACGCGGAAACGCATAC (((.(((....))).))) are 39.9 °C and -19.6 kcal/mol.
The corresponding values for GTACGCGGAAACGTGTAC ((((.((....)).)))) are 54.6 °C and -28.1 kcal/mol.
For the sequence GTACGGCGAAAGCCCTAC (((.(((....))).))), the Tm in series [1] is 35.9 °C. Also, in series [2], the folding enthalpy is -12.5 kcal/mol.
The corresponding values for GTACGGCGAAAGCCTAC (((.(((....)))))) are 44.4 °C and -14.9 kcal/mol.
For GTACGGGAAACCGTAC ((((((....)))))), the Tm in series [1] was 63.2 °C. For the same sequence, the folding enthalpy in series [2] is -27.9 kcal/mol.
On to GTACGGGGAAACTCGTGC (.(((.(....).))).), for which, in series [1], the Tm came to 39.6 °C. The folding enthalpy in series [2] is -27.5 kcal/mol.
As to GTACGTGAAAACGTAC ((((((....)))))), the Tm in series [1] came out at 59.5 °C. Besides, in series [2], the folding enthalpy is -37 kcal/mol.
For GTACTAGCGAAAGCTTAC (((..(((....)))))), in that order: 28.2 °C and -9.73 kcal/mol.
The corresponding values for GTACTCCGAAAGGACTAC (((.(((....))).))) are 33.2 °C and -14.1 kcal/mol.
The corresponding values for GTACTCGAAAGAGCGTAC ((((((....)))..))) are 28.5 °C and -10.7 kcal/mol.
GTACTCTCGAAAGAGTAC (((..(((....)))))): in series [1], the Tm is 52.5 °C. Further, the folding enthalpy in series [2] was -36.9 kcal/mol.
On to GTACTGGGAAACCAGTAC (((((((....))))))), for which the Tm in series [1] is 58.5 °C. Besides, the folding enthalpy in series [2] is -36.9 kcal/mol.
Consider GTACTGGGAAACCGGTAC ((((.((....)).)))), for which the Tm in series [1] came out at 50.1 °C. The folding enthalpy in series [2] was -35.3 kcal/mol.
For GTACTTGCGAAAGCATAC (((..(((....)))))), in that order: 30.2 °C and -9 kcal/mol.
As to GTAGAAACGAAAGTTTAC (((..(((....)))))), in series [1], the Tm worked out at 27.4 °C. Further, the folding enthalpy in series [2] is -15.8 kcal/mol.
The corresponding values for GTAGAAGGAAACTTCTAC (((((((....))))))) are 51.4 °C and -40 kcal/mol.
The corresponding values for GTAGACGAAAGTCAATAC ((((((....)))..))) are 27.6 °C and -13.5 kcal/mol.
The corresponding values for GTAGACGAAAGTCATAC ((((((....))).))) are 39.9 °C and -12.8 kcal/mol.
For the sequence GTAGACGAAAGTCCCTAC ((((((....)))..))), the Tm in series [1] was 19.7 °C. Besides, in series [2], the folding enthalpy is -7.5 kcal/mol.
For GTAGACGAAAGTCGCTAC ((((((....)))..))), in that order: 40.5 °C and -10.8 kcal/mol.
GTAGACGAAAGTCTTAC ((((((....))).))): the Tm in series [1] turned out to be 38.6 °C. Besides, the folding enthalpy in series [2] is -14.6 kcal/mol.
The corresponding values for GTAGAGGGAAACCTCCAC ((.((((....)))).)) are 31.2 °C and -16.7 kcal/mol.
For GTAGATGGAAACATCTGC (.(((((....))))).), in that order: 45.6 °C and -20.8 kcal/mol.
For GTAGCACGAAAGTGATAC (((.(((....))).))), in that order: 58.4 °C and -39 kcal/mol.
With GTAGCACGAAAGTGTAC (((.(((....)))))), the Tm in series [1] was 40.4 °C. Further, in series [2], the folding enthalpy was -14.2 kcal/mol.
For GTAGCGCGAAAGCGTAC (((.(((....)))))), in that order: 44 °C and -10.8 kcal/mol.
Turning to GTAGGAGCGAAAGCTTAC (((..(((....)))))), in series [1], the Tm amounted to 31.2 °C. In addition, in series [2], the folding enthalpy was -11.2 kcal/mol.
The corresponding values for GTAGGCGAAAGCCAGTAC ((((((....)))..))) are 27.4 °C and -8.17 kcal/mol.
In the case of GTAGGCGAAAGCCTCTAC ((((((....)))..))), the Tm in series [1] was determined as 36.4 °C. Moreover, the folding enthalpy in series [2] is -8.87 kcal/mol.
